In ChEMBL document CHEMBL4680304, “Synthesis and evaluation of new phenyl acrylamide derivatives as potent non-nucleoside anti-HBV agents” (Bioorg Med Chem, 2021):
pIC50: −log10 of the molar value.

How the values were obtained:
[1] = Cytotoxicity against human HepG2 2.2.15 cell line assessed as cell viability measured after 72 hrs by MTT assay; type: cell-based; conditions: HepG2 2.2.15 cells
Procedure, shortened: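 HepG2 2.2.15 cells were precultured for 24 h, then incubated with compound for 72 h. Viability was read as MTT absorbance at 490 nm relative to untreated cells on the same plate. CC50 is the concentration causing 50% cell death.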

[2] = tested on: Hepatitis B virus; assay: Antiviral activity against HBV infected in human HepG2 2.2.15 cells assessed as decrease in extracellular viral DNA level at 0.8 uM measured after incubation of 6 days by RT-PCR analysis; type: functional; conditions: HepG2 2.2.15, 144 h, time 6 day
Procedure, shortened: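 HepG2 2.2.15 cells, which stably carry the HBV genome, were grown in DMEM with 10% FBS, penicillin/streptomycin and 0.38 mg/mL G418. They were seeded at 2×10^5/well and allowed to recover for 24 h. Cells were then exposed to 0.8 µM compound for 6 days, with medium changed every 2 days. HBV DNA was quantified by real-time PCR and expressed as % inhibition versus control.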

[3] = tested on: Hepatitis B virus; assay: Antiviral activity against HBV infected in human HepG2 2.2.15 cells assessed as decrease in extracellular viral DNA level measured after incubation of 6 days by RT-PCR analysis; type: functional, organism-based; conditions: HepG2 2.2.15, 144 h
Procedure, shortened: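 Cells were HepG2 2.2.15 (stable HBV genome), seeded at 2×10^5/well and recovered for 24 h. Dose-dependent exposure to compound lasted 6 days, with medium replaced every 2 days. HBV DNA was measured by real-time PCR. IC50 is the concentration giving 50% inhibition of HBV DNA replication, reported as mean ± SD of triplicate experiments.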

[4] = Selectivity index, ratio of CC50 for human HepG2 2.2.15 to IC50 of antiviral activity against HBV infected in human HepG2 2.2.15 cells assessed as decrease in extracellular viral DNA level measured after incubation of 6 days by RT-PCR analysis; type: toxicity, cell-based; conditions: time 6 day, read-out: Selectivity Index
Procedure, shortened: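 SI was calculated as the CC50 in HepG2 2.2.15 cells (72 h MTT) divided by the IC50 for HBV DNA inhibition. That IC50 came from HepG2 2.2.15 cells treated for 6 days with medium changed every 2 days, with HBV DNA quantified by real-time PCR.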

[5] = tested on: Hepatitis B virus; assay: Antiviral activity against lamivudine/entecavir-resistant HBV rtL180M/rtM204V/rtT184L mutant infected in human HepG2 2.2.15 cells assessed as inhibition of viral DNA replication measured after incubation of 72 hrs by RT-PCR analysis; type: functional, organism-based; conditions: for pIC50: HepG2 2.2.15, 72 h
Procedure, shortened: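 HepG2 cells transiently transfected for 24 h with full-genome HBV plasmid carrying rtL180M + rtM204V + rtT184L, washed, then treated over a dose range for 72 h. HBV DNA replicative intermediates quantified by real-time PCR. IC50 is the concentration giving 50% inhibition of HBV DNA replication, as mean ± SD of triplicate experiments.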

[6] = tested on: Hepatitis B virus; assay: (§1) Antiviral activity against lamivudine/entecavir-resistant HBV rtL180M/rtM204V/rtT184L mutant infected in human HepG2 2.2.15 cells assessed as inhibition of viral DNA replication at 0.8 uM measured after incubation of 72 hrs by RT-PCR analysis relative to control; type: functional
Procedure, shortened: (§2)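 HepG2 cells (2 × 10^5/well) plated 24 h, then transiently transfected for 24 h with plasmid carrying full-genome HBV with rtL180M + rtM204V + rtT184L (wild-type genome in parallel). Washed with PBS, then given fresh medium with compound for 72 h. Intracellular HBV DNA replicative intermediates extracted and quantified by real-time PCR against the wild-type group.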

[7] = as §1, with “Selectivity index, ratio of CC50 for human HepG2 2.2.15 to IC50 of Antiviral” for “Antiviral”, “replication” for “replication at 0.8 uM”; type: toxicity, cell-based; conditions: read-out: Selectivity Index
Procedure, shortened: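 SI is CC50 divided by IC50. CC50 comes from MTT on HepG2 2.2.15 cells, 72 h exposure, absorbance at 490 nm relative to untreated cells. IC50 comes from HepG2 cells transiently transfected with rtL180M + rtM204V + rtT184L HBV plasmid and treated 72 h, with DNA replicative intermediates measured by real-time PCR, triplicate experiments.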

[8] = tested on: Hepatitis B virus; assay: Antiviral activity against wild type HBV infected in human […] cells assessed as inhibition of viral DNA replication at 10 uM measured after incubation of 72 hrs by RT-PCR analysis relative to control; type: functional, HepG2 2.2.15
Procedure, shortened: (§3)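 Parental HepG2 cells were plated at 2×10^5/well. After 24 h they were transiently transfected for 24 h with a full-length wild-type HBV genome plasmid, then washed with PBS. Cells were then treated for 72 h in fresh medium: entecavir 10 µM, lamivudine 100 µM. Intracellular HBV DNA replicative intermediates were quantified by real-time PCR.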

[9] = tested on: Hepatitis B virus; assay: Antiviral activity against lamivudine/entecavir-resistant HBV rtL180M/rtM204V/rtT184L mutant infected in human HepG2 2.2.15 cells assessed as inhibition of viral DNA replication at 10 uM measured after incubation of 72 hrs by RT-PCR analysis relative to control; type: functional; procedure, shortened: as §2
[10] = tested on: Hepatitis B virus; assay: Antiviral activity against HBV infected in human HepG2 2.2.15 cells assessed as inhibition of pregenomic RNA expression at 1 uM measured after incubation of 6 by RT-PCR analysis relative to control; type: functional; conditions: HepG2 2.2.15, 144 h, read-out: INH, time 6 day
Procedure, shortened: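 HepG2 2.2.15 cells were seeded at 6×10^5/well in 6-well plates. They were incubated with 1 µM compound for 6 days. Total cellular RNA was then extracted and pgRNA copies/mL were measured by real-time PCR, giving % inhibition relative to untreated control.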

[11] = tested on: Hepatitis B virus; assay: Antiviral activity against wild type HBV infected in human […] cells assessed as inhibition of viral DNA replication at 100 uM measured after incubation of 72 hrs by RT-PCR analysis relative to control; type: functional, HepG2 2.2.15; procedure, shortened: as §3
[12] = tested on: Hepatitis B virus; assay: Antiviral activity against lamivudine/entecavir-resistant HBV rtL180M/rtM204V/rtT184L mutant infected in human HepG2 2.2.15 cells assessed as inhibition of viral DNA replication at 100 uM measured after incubation of 72 hrs by RT-PCR analysis relative to control; type: functional; procedure, shortened: as §2

Compound | CC50 at 72 h [1] [µM] | inhibition at 0.8 µM [2] [%] | further results
O=C(N[C@H](CO)Cc1ccccc1)/C(NC(=O)c1ccccc1Br)=C(/Br)c1ccccc1 | > 100 | 17.2 | –
COc1cccc(C(=O)N/C(C(=O)N[C@H](CO)Cc2ccccc2)=C(\Br)c2ccccc2)c1 | > 100 | 4.89 | –
O=C(N[C@H](CO)Cc1ccccc1)/C(NC(=O)c1ccc(F)cc1Cl)=C(/Br)c1ccccc1 | > 100 | 56.1 | –
O=C(N[C@H](CO)Cc1ccccc1)/C(NC(=O)c1ccc(F)c(F)c1)=C(/Br)c1ccccc1 | > 100 | 73.7 | pIC50 [3]: 6.32; selectivity ratio at 144 h [4]: > 208
O=C(N[C@H](CO)Cc1ccccc1)/C(NC(=O)c1ccccc1)=C(/Br)c1cccc([N+](=O)[O-])c1 | 93.7 | 2.28 | –
O=C(N[C@H](CO)Cc1ccccc1)/C(NC(=O)c1cccc(F)c1)=C(/Br)c1ccccc1 | > 100 | 9.07 | –
CCN(CC)CCOc1cccc(/C(Br)=C(/NC(=O)c2ccccc2)C(=O)N[C@H](CO)Cc2ccccc2)c1 | 83.6 | 56.5 | –
Cc1cc(F)ccc1C(=O)N/C(C(=O)N[C@H](CO)Cc1ccccc1)=C(\Br)c1ccccc1 | > 100 | 83.2 | pIC50 [3]: 6.48; selectivity ratio at 144 h [4]: > 303
O=C(N[C@H](CO)Cc1ccccc1)/C(NC(=O)c1cccc(Cl)c1)=C(/Br)c1ccccc1 | > 100 | 5.36 | –
O=C(N[C@H](CO)Cc1ccccc1)/C(NC(=O)c1cc(Cl)cc(Cl)c1)=C(/Br)c1ccccc1 | > 100 | 83.8 | pIC50 [3]: 6.57; selectivity ratio at 144 h [4]: > 370
O=C(N[C@H](CO)Cc1ccccc1)/C(NC(=O)c1ccccc1Cl)=C(/Br)c1ccccc1 | > 100 | 13.9 | –
O=C(N[C@H](CO)Cc1ccccc1)/C(NC(=O)c1ccccc1)=C(/Br)c1cccc(O)c1 | 99.5 | 29.6 | –
O=C(N[C@H](CO)Cc1ccccc1)/C(NC(=O)c1ccc(F)cc1)=C(/Br)c1ccccc1 | > 100 | 74.9 | pIC50 [3]: 6.42; selectivity ratio at 144 h [4]: > 263; inhibition [5]: Dose-dependent effect; pIC50 [5]: 6.37; inhibition at 0.8 µM [6]: 72.9%; selectivity ratio at 72 h [7]: > 232
Cc1cccc(C(=O)N/C(C(=O)N[C@H](CO)Cc2ccccc2)=C(\Br)c2ccccc2)c1 | > 100 | 2.94 | –
Cc1cccc(/C(Br)=C(/NC(=O)c2ccccc2)C(=O)N[C@H](CO)Cc2ccccc2)c1 | > 100 | 57.3 | –
O=C(N[C@H](CO)Cc1ccccc1)/C(NC(=O)c1ccc(Cl)cc1)=C(/Br)c1ccccc1 | > 100 | 70.7 | pIC50 [3]: 6.37; selectivity ratio at 144 h [4]: > 232
C=C1[C@H](CO)[C@@H](O)C[C@@H]1n1cnc2c(=O)[nH]c(N)nc21 [ENTECAVIR] | – | – | inhibition at 10 µM [8]: 96.8%; inhibition at 10 µM [9]: 20.7%
Cc1ccc(C(=O)N/C(C(=O)N[C@H](CO)Cc2ccccc2)=C(\Br)c2ccccc2)cc1 | > 100 | 47.4 | –

Compound | CC50 at 72 h [1] [µM] | inhibition at 0.8 µM [2] [%] | further results
O=C(N[C@H](CO)Cc1ccccc1)/C(NC(=O)c1ccc(Br)cc1)=C(/Br)c1ccccc1 | > 100 | 43 | –
O=C(N[C@H](CO)Cc1ccccc1)/C(NC(=O)c1ccccc1)=C(/Br)c1cccc(F)c1 | > 100 | 42.6 | –
Nc1ccn([C@@H]2CS[C@H](CO)O2)c(=O)n1 [LAMIVUDINE] | > 100 | 86.2 | pIC50 [3]: 7.51; selectivity ratio at 144 h [4]: > 1000; pIC50 [5]: < 4.00; inhibition at 1 µM [10]: 0.26%; inhibition at 100 µM [11]: 90%; inhibition at 100 µM [12]: 18.6%
Cc1ccccc1C(=O)N/C(C(=O)N[C@H](CO)Cc1ccccc1)=C(\Br)c1ccccc1 | > 100 | 5.75 | –
O=C(N[C@H](CO)Cc1ccccc1)/C(NC(=O)c1ccc(F)cc1F)=C(/Br)c1ccccc1 | > 100 | 58.1 | –
COc1cccc(/C(Br)=C(/NC(=O)c2ccccc2)C(=O)N[C@H](CO)Cc2ccccc2)c1 | > 100 | 48.9 | –
O=C(N[C@H](CO)Cc1ccccc1)/C(NC(=O)c1ccccc1)=C(/Br)c1cccc(C(F)(F)F)c1 | > 100 | 23.1 | –
COc1ccc(C(=O)N/C(C(=O)N[C@H](CO)Cc2ccccc2)=C(\Br)c2ccccc2)cc1 | > 100 | 6.25 | –
O=C(N[C@H](CO)Cc1ccccc1)/C(NC(=O)c1ccc(Cl)cc1Cl)=C(/Br)c1ccccc1 | > 100 | 88 | pIC50 [3]: 6.72; selectivity ratio at 144 h [4]: > 526; inhibition [5]: Dose-dependent effect; pIC50 [5]: 6.74; inhibition at 1 µM [10]: 63.1%; inhibition at 0.8 µM [6]: 87%; selectivity ratio at 72 h [7]: > 556
O=C(N[C@H](CO)Cc1ccccc1)/C(NC(=O)c1cccc(Br)c1)=C(/Br)c1ccccc1 | > 100 | 2.48 | –
CN(C)CCCOc1cccc(/C(Br)=C(/NC(=O)c2ccccc2)C(=O)N[C@H](CO)Cc2ccccc2)c1 | 85.6 | 37.7 | –
CC(=O)Oc1cccc(/C(Br)=C(/NC(=O)c2ccccc2)C(=O)N[C@H](CO)Cc2ccccc2)c1 | > 100 | 32.4 | –
O=C(N[C@H](CO)Cc1ccccc1)/C(NC(=O)c1ccccc1)=C(/Br)c1cccc(Cl)c1 | > 100 | 48.2 | –
O=C(N[C@H](CO)Cc1ccccc1)/C(NC(=O)c1ccccc1F)=C(/Br)c1ccccc1 | > 100 | 33.6 | –
CN(C)CCOc1cccc(/C(Br)=C(/NC(=O)c2ccccc2)C(=O)N[C@H](CO)Cc2ccccc2)c1 | 94.7 | 58.4 | –
O=C(N[C@H](CO)Cc1ccccc1)/C(NC(=O)c1ccccc1)=C(/Br)c1cccc(Br)c1 | > 100 | 14.4 | –
COc1ccccc1C(=O)N/C(C(=O)N[C@H](CO)Cc1ccccc1)=C(\Br)c1ccccc1 | > 100 | 11.9 | –
